Activity calls are given as the source filed them. No cut-off for these calls is given here.

The source of these data is ChEMBL document CHEMBL3779787, “Amorfrutin C Induces Apoptosis and Inhibits Proliferation in Colon Cancer Cells through Targeting Mitochondria” (J Nat Prod, 2016).

The subject of data set [1] is HT-29. In words: Induction of apoptosis in human HT-29 cells assessed as permanent opening of mitochondrial permeability transition pore at 30 uM after 30 mins calcein/CoCl2 staining-based fluorescence assay. In kind it is functional, cell-based. In a few lines: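 Trypsinized HT-29 (10^6 cells/mL) in HBSS/Ca with 10 nM calcein and 400 μM CoCl2. Pretreated 60 min at 37 °C with 2 μM cyclosporin A or vehicle, then test compound for 30 min at 37 °C. Washed; mitochondrial calcein fluorescence by flow cytometry; means ± SEM, n = 6.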

The test system of data set [2] is HT-29. In words: Upregulation of p27/Kip1 expression in human HT-29 cells at 10 uM after 48 hrs by immunoblotting method. It is filed as functional, cell-based. The essentials: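 HT-29 cells exposed 48 h to 10 μM compound. Whole-cell protein lysates probed for cell-cycle modulators by immunoblotting.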
In data set [3] the test system is HT-29. In words: Induction of cell cycle arrest in human HT-29 cells assessed as accumulation at G2/M phase at 10 uM by flow cytometry (reference value: 21%). In kind it is functional. In general terms: Flow cytometry measures light scatter and fluorescence of single cells or particles in a stream.
Data set [4] concerns HT-29. In words: Induction of apoptosis in human HT-29 cells assessed as DNA fragmentation by measuring cytoplasmic oligonucleosome level at 30 uM by ELISA. In kind it is functional, cell-based. The essentials:
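Cytosolic DNA by ELISA after 4 h treatment. BrdU method: cells (13 000/well) prelabelled with 10 μM BrdU for 2 days at 37 °C, unincorporated BrdU removed before treatment. Oligonucleosome method: 20 000 cells/well, 1 day at 37 °C. Cell-free background subtracted, normalized to vehicle; means ± SEM, n = 4.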
A general note: ELISA stands for enzyme-linked immunosorbent assay.

The target of data set [5] is T1, Peroxisome proliferator-activated receptor alpha (Homo sapiens, UniProt Q07869).
T1 sequence (Q07869 whole entry): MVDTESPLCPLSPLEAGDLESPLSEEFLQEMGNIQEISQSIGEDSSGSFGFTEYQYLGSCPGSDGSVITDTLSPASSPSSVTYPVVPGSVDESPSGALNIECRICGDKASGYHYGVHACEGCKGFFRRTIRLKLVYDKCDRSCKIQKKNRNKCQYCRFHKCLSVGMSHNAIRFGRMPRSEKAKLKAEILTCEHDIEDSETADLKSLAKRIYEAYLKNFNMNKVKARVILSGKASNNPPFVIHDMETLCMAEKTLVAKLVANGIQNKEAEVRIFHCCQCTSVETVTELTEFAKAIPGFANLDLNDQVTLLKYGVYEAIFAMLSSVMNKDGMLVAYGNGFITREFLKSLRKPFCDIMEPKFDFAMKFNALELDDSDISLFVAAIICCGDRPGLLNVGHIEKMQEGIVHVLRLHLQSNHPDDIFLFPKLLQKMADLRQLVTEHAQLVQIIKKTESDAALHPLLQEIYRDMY
In words: Competitive binding affinity to PPARalpha (unknown origin) by TR-FRET assay. (Time-resolved FRET reads energy transfer from a long-lived donor to a nearby acceptor.)

In data set [6] the target is T2, Peroxisome proliferator-activated receptor gamma (Homo sapiens, UniProt P37231).
T2 sequence (P37231 whole entry): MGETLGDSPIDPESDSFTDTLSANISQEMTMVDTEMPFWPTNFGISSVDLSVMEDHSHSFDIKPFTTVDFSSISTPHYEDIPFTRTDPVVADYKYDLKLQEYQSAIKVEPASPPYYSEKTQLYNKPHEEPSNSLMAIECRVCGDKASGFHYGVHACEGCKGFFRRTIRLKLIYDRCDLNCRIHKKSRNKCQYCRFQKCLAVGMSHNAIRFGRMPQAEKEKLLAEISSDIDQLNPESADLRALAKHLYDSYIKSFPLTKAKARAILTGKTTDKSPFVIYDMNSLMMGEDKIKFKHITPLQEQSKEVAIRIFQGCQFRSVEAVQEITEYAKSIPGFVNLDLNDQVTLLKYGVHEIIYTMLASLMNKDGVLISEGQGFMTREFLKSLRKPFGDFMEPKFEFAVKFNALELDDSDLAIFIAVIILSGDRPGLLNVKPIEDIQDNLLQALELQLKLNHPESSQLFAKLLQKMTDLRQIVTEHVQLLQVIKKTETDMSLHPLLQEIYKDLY
In words: Competitive binding affinity to PPARgamma (unknown origin) by TR-FRET assay.

Data set [7] has as its system HT-29. In words: Induction of ROS generation in human HT-29 cells at 30 uM by CM-H2DCFDA staining-based fluorescence assay. In kind it is functional, cell-based. The essentials:
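HT-29 (15 000 cells/well) loaded with 50 μM CM-H2DCFDA in PBS for 30 min at 37 °C, washed, then 60 min in phenol red-free DMEM/F-12. 30 μM compound added alone or with NAC 1 mM, GSH 2.5 mM, D3T 25 μM, α-tocopherol 50 μM or ascorbic acid 500 μM. Fluorescence 485/530 nm read kinetically at 37 °C for 22 h; area under curve; means ± SEM, n = 7.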

Data set [8] concerns HT-29. In words: Antiproliferative activity against human HT-29 cells assessed as cellular DNA content at 20 uM after 48 hrs by CyQUANT NF fluorescence assay in presence of 3H-1,2-dithiole-3-thione. In kind it is functional, cell-based. In a few lines: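 HT-29 given concentration series of test compound with or without antioxidant (NAC 1 mM, GSH 2.5 mM, D3T 25 μM, α-tocopherol 50 μM, ascorbic acid 500 μM) for 48 h. Relative cell number from DNA-binding fluorescent dye; means ± SD, n = 4.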

In data set [9] the test system is HT-29. In words: Induction of apoptosis in human HT-29 cells at 30 uM after 24 hrs by annexin V-FLUOS/propidium iodide staining-based flow cytometry in presence of 3H-1,2-dithiole-3-thione. It is filed as functional, cell-based. In a few lines:
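HT-29 treated 24 h with 30 μM with or without antioxidant (NAC 1 mM, D3T 25 μM). Apoptosis by annexin V/propidium iodide flow cytometry; means ± SEM, n = 3.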

Data set [10] concerns HT-29. In words: Induction of apoptosis in human HT-29 cells at 30 uM after 24 hrs by annexin V-FLUOS/propidium iodide staining-based flow cytometry in presence of alpha-tocopherol. It is filed as functional, cell-based. In a few lines:
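HT-29 cells co-incubated 24 h with 30 μM compound and antioxidant: glutathione 2.5 mM, α-tocopherol 50 μM, or ascorbic acid 500 μM. Phosphatidylserine externalization measured by annexin V-FLUOS/propidium iodide staining and flow cytometry. Means ± SEM, n = 3.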

For data set [11], the system named is HT-29. In words: Increase in mitochondrial oxygen consumption in human HT-29 cells at 2 to 10 uM measured for 20 to 60 mins by time-resolved fluorescence assay. In kind it is functional, cell-based. In a few lines: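 HT-29 at 80 000 cells/well in phenol red-free DMEM/F-12 with oxygen-sensitive lifetime probe, compound added, wells sealed with mineral oil. Time-resolved fluorescence at 37 °C, 90 s intervals for 150 min. Lifetime slope over 20–60 min expressed relative to untreated cells; means ± SEM, n = 8.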

Data set [12] can be described thus: Dissociation constant, pKa of the compound by UV metric method. It is filed as physicochemical. The essentials: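 UV-metric titration with 0.15 M KCl at 25 °C: pH 12.0–2.0 at 32–26 μM in methanol/water cosolvent, and pH 12.5–8.9 at 30–21 μM in water.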
Data set [13] concerns HT-29. In words: Induction of apoptosis in human HT-29 cells assessed as increase in phosphatidylserine externalization at 10 uM after 48 hrs by flow cytometry in presence of alphaFas. In kind it is functional, cell-based. In a few lines: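 HT-29 exposed 48 h to 10 μM compound, αFAS (10 ng/mL), TRAIL (30 ng/mL) or combinations. Phosphatidylserine externalization by annexin V flow cytometry. Expected combination effects from Bliss independence; means ± SEM, n = 4.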

For the molecule `COc1c(CC=C(C)C)c(O)c(C(=O)O)c(CCc2ccccc2)c1CC=C(C)C`, the result in the data set with HT-29 [1], with HT-29 [2], in the data set on HT-29 [4], in the data set on HT-29 [7], in the data set with HT-29 [8] and with HT-29 [9] was Active. Further, the outcome in the data set on HT-29 [10], in the data set with HT-29 [11] and with HT-29 [13] was Active. In addition, the Activity in the data set on HT-29 [3] is 7%. The Ki (commonly a measure of affinity in units of concentration, obtained from inhibition or displacement) in data set [5] was 9.1 µM; in data set [6], 0.7 µM. Besides, the pKa (commonly the pH at which an ionisable group is half protonated) in data set [12] turned out to be 3.5.
